Measured values of several laboratories.
Protocols differ between the studies behind these lines.
BRAF V600E: Serine/threonine-protein kinase B-raf (BRAF, Homo sapiens, UniProt P15056, V600E)
BRAF: Serine/threonine-protein kinase B-raf (BRAF, Homo sapiens, UniProt P15056)

`Cc1ccc(C(CS(=O)(=O)c2ccccc2)=NNc2nc(-c3ccc(OCCCCOc4ccc(-c5csc(NN=C(CS(=O)(=O)c6ccccc6)c6ccc(C)cc6)n5)cc4)cc3)cs2)cc1` has an inhibition of 84% (BRAF V600E; enzyme activity, inhibitor, ATP luminescence; 1 µM).
`Nc1ncnc2occ(-c3ccc(NC(=O)Nc4cc(C(F)(F)F)ccc4F)cc3)c12` gave a remaining signal of 0.8% (BRAF; cell-free assay; 20 µM).
For `O=C(Nc1cnn(-c2csc(C(=O)NC3COC3)c2)c1)Nc1c(F)cccc1Cl`, the remaining activity was 99.9% (BRAF; enzyme activity, inhibitor; 5 µM).
The activity vs control of `CC(C)(C)c1nc(-c2cccc(NS(=O)(=O)c3c(F)cccc3F)c2F)c(-c2ccnc(N)n2)s1` is reported as 5% (BRAF; enzyme activity, inhibitor, radiometric; 1 µM).
`Cc1ccc(C(CS(=O)(=O)c2ccccc2)=NNC2=NC(=O)C(=NNc3ccccc3)S2)cc1` gave an inhibition of 67% (BRAF V600E; enzyme activity, inhibitor, ATP luminescence; 1 µM).
`COc1cc(Nc2c(C#N)cnc3cc(OCCCN4CCN(C)CC4)c(OC)cc23)c(Cl)cc1Cl` has a remaining signal of 91.7% (BRAF; cell-free assay; 0.5 µM).
With `CC(C)(O)[C@H]1CC[C@H](Nc2ccc3ncc(-c4cccc(C(F)(F)F)c4)n3n2)CC1` the remaining activity was 93.8% (BRAF; enzyme activity, inhibitor; 1 µM).
With `COc1cc2nccc(Oc3ccc(NC(=O)Nc4ccc(F)cc4F)c(F)c3)c2cc1OC` the ΔTm was > 10 °C (BRAF; thermal stability, DSF; 10 µM).
With `C[C@@H]1CCN(C(=O)CC#N)C[C@@H]1N(C)c1ncnc2[nH]ccc12` the remaining signal was 93.7% (BRAF; cell-free assay; 0.5 µM).
The remaining binding of `CN(c1nccc(-c2cnn3ncccc23)n1)C1CC1` is reported as 100% (BRAF; binding; 1 µM).
`O=C(Nc1cccnn1)N1CCC(=Cc2cccc(Oc3ccc(C(F)(F)F)cn3)c2)CC1` gave a remaining binding of 100% (BRAF V600E; cell-free assay, competition with immobilised ligand; 1 µM).
`N[C@@H]1CCN(c2nccc(-c3cnn4ncccc34)n2)C1` has a remaining binding of 97% (BRAF V600E; binding; 1 µM).
With `CN(C)C1CCN(CC#Cc2nn(C3CCCC3)c3nc(NCc4ccccc4)ncc23)C1` (stereo not shown) the inhibition was -3% (BRAF; enzyme activity, inhibitor, FRET; 0.1 µM).
The remaining signal of `N#CCCc1ccc2c(c1)-c1[nH]c3ccc([N+](=O)[O-])cc3c1CC(=O)N2` is reported as 99.3% (BRAF; cell-free assay; 0.5 µM).
`Cc1nc(C2CCN(C(=O)c3ccc(OC(F)(F)F)cc3N)CC2)c2ncc(N3CCN(C)CC3)cc2n1` gave a remaining binding of 100% (BRAF; cell-free assay, competition with immobilised ligand; 1 µM).
For `Cc1ccc(C(=O)Nc2ccc(CN3CCN(C)CC3)c(C(F)(F)F)c2)cc1C#Cc1cnc2cccnn12`, the remaining signal was 15% (BRAF; cell-free assay; 23.5 nM).
For `Cn1nc(C(=O)NCc2ccc(C(=O)O)cc2)cc1-c1ccc2[nH]ccc2c1`, the remaining binding was 74% (BRAF; cell-free assay, competition with immobilised ligand; 0.1 µM).
`COc1ccc(-c2csc(NN=C(CS(=O)(=O)c3ccccc3)c3ccc(F)cc3)n2)cc1` gave an inhibition of 89% (BRAF V600E; enzyme activity, inhibitor, ATP luminescence; 10 µM).
With `Cc1nc(N2CC[C@@H](O)C2)ncc1-c1cc(C(F)(F)F)cc2[nH]ncc12` the remaining binding was 73% (BRAF; cell-free assay, competition with immobilised ligand; 1 µM).
`Cc1ccc(C(CS(=O)(=O)c2ccccc2)=NNc2nc(C)c(N=Nc3ccccc3)s2)cc1` has an inhibition of 63% (BRAF V600E; enzyme activity, inhibitor, ATP luminescence; 1 µM).
With `O=C(Nc1cnn(-c2csc(C(=O)NC3COC3)c2)c1)Nc1ccccc1Cl` the remaining activity was 93.3% (BRAF; enzyme activity, inhibitor; 5 µM).
`Cc1ccc(C(CS(=O)(=O)c2ccccc2)=NN=C2N=C(c3ccc(C)cc3)CS2)cc1` gave an inhibition of 86% (BRAF V600E; enzyme activity, inhibitor, ATP luminescence; 10 µM).
For `CNC(=O)c1ccc(Nc2ncc(C(F)(F)F)c(NCc3nccnc3N(C)S(C)(=O)=O)n2)cc1`, the remaining binding was 100% (BRAF V600E; cell-free assay, competition with immobilised ligand; 0.1 µM).
With `NC(=S)NN=C(CS(=O)(=O)c1ccccc1)c1ccc(F)cc1` the inhibition was 76% (BRAF V600E; enzyme activity, inhibitor, ATP luminescence; 1 µM).
`O=C(Nc1cnc(Oc2ccc(F)cc2)nc1)N1CCc2ncccc2[C@@H]1c1ccc(F)cc1` gave a remaining binding of 83% (BRAF V600E; cell-free assay, competition with immobilised ligand; 1 µM).
`Cc1cc(NC(=O)c2cccc3cc(-c4cccc5[nH]nc(N)c45)ccc23)ccc1F` gave an activity vs control of 100% (BRAF V600E; enzyme activity, inhibitor; 0.1 µM).
The remaining binding of `COc1ccc2c(c1)O[C@H](c1ccc(OC)c(OC)c1)C[C@@H]2NC(=O)C1(c2ccc3c(c2)OC(F)(F)O3)CC1` is reported as 93% (BRAF V600E; cell-free assay, competition with immobilised ligand; 1 µM).
With `Cc1ccc(C(=O)NCc2ccsc2)cc1C#Cc1cn(C(C)C)c2ncnc(N)c12` the activity vs control was 9% (BRAF V600E; enzyme activity, inhibitor; 1 µM).
`Cc1ccc(C(CS(=O)(=O)c2ccccc2)=NNC2=NC(=O)C(=NNc3ccc(Cl)cc3)S2)cc1` has an inhibition of 61% (BRAF V600E; enzyme activity, inhibitor, ATP luminescence; 1 µM).
`O=C(NS(=O)(=O)c1ccc(NCC2CCOCC2)c([N+](=O)[O-])c1)c1ccc(N2CCN(Cc3ccc(C(F)(F)F)cc3-c3ccc(Cl)cc3)CC2)cc1Oc1cnc2[nH]ccc2c1` gave a remaining binding of 83% (BRAF V600E; cell-free assay, competition with immobilised ligand; 1 µM).
For `CC(C)(C)c1nc2c(s1)c1nc(N)ncc1c1ccc(NS(=O)(=O)c3c(F)cccc3F)c(F)c12`, the remaining activity was 27% (BRAF V600E; enzyme activity, inhibitor, radiometric; 1 µM).
